Screening data (PubChem BioAssay)
core dimer inh: inhibitors of HCV core protein dimerization, primary screen, biochemical, TR-FRET, high-throughput; TR-FRET GST/Flag-core106 dimerization, 1536-well; inhibition, % at 5 µM; 300,000 tested, 0.33% active;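 active = inhibition above the mean of all tested compounds plus 3 SD, set per screening campaign, cut at about 45% in these data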
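System: GST/Flag-tagged HCV core106 proteins. Incubation: compound-protein-antibody incubation 4 h at 22.5 °C. Technique: HTRF with 340 nm excitation, 617/671 nm emission. Medium: KF-containing HEPES buffer, pH 7.45, DTT, CHAPS, BSA. Read-out: inhibition (%) from 671 over 617 nm ratio. Also added: Eu(K)-anti-GST 90 ng/mL plus XL665-anti-Flag 1 µg/mL.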
NS3 helicase inh: inhibitors of HCV NS3 helicase, primary screen, biochemical, Cy5 molecular beacon fluorescence; Hepatitis C virus NS3 helicase; NS3 helicase DNA unwinding; inhibition, % at 10.9 µM; 290,000 tested, 0.56% active; AID 1800, 2009;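 active = inhibition above the mean of all tested compounds plus 3 SD, set per campaign, cut at about 35% in these data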;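 note: 0% = DMSO wells and 100% = thioflavine S control wells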
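Material: hepatitis C virus NS3 helicase domain fragment enzyme; measured by: Cy5 fluorescence, 0 and 60 min reads; control set: DMSO and thioflavine S; incubation: 60 min unwinding reaction at 25 °C after ATP addition; read-out basis: % inhibition from 60/0 min fluorescence ratio, DMSO 0%, thioflavine S 100%; repeats: singlicate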
GPR7 antag: GPR7 receptor antagonists, primary screen, cell-based, fluorescence, single concentration; Neuropeptides B/W receptor type 1 (Homo sapiens), P48145; GPR7-expressing cells, fluorescence antagonist assay; inhibition, % at 4.4 µM; 290,000 tested, 1.1% active; in the data active = inhibition above about 16%, passing the limit was not always enough;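 note: cells stimulated with the agonist NPW; 0% = agonist with vehicle and 100% = vehicle without agonist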
Target sequence (P48145 whole entry, looked up): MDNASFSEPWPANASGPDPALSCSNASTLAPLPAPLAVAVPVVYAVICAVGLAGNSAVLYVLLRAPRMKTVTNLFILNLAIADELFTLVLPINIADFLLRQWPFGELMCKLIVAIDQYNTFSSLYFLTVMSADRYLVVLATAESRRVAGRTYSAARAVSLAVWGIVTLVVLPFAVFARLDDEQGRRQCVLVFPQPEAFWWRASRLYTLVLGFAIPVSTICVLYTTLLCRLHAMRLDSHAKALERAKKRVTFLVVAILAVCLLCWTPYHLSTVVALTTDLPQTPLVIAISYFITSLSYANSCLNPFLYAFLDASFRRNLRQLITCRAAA
FID counter: compounds displacing fluorescent DNA intercalator, primary screen, artefact control for HCV NS3 helicase inhibitor project, biochemical, FID fluorescence; inhibition, % at 7.9 µM; 290,000 tested, 0.17% active; DNA fluorescent intercalator displacement; AID 1845, 2009; in the data active = inhibition above about 37%;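 note: 0% = vehicle and 100% = reference compound; higher means more ethidium bromide displaced from hairpin DNA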
p-CIP stab down: p/CIP-EGFP fusion destabilizers, primary screen, fluorescence, F442A cells | Q05BA5 | 16 h | decrease of EGFP signal, % at 10 µM | 290,000 tested, 0.01% active | AID 1984, 2009;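 active = EGFP signal decrease of at least 30% at 10 µM or well 3 SD below plate mean, unless failing retest; inactive = the rest, including hits failing retest or dose response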
GPR7 antag conf: GPR7 receptor antagonists, confirmation, cell-based, fluorescence, single concentration; shares compounds with GPR7 antag; GPR7-expressing cells, calcium fluorescence antagonist mode; 2,400 tested, 52% active; inhibition, % at 4.4 µM; in the data active = inhibition above about 24%;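 note: stimulated with the GPR7 agonist NPW; 0% = agonist plus vehicle and 100% = vehicle alone without agonist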
MCHR1 antagonist: MCHR1 antagonists in cells, counter-screen for GPR7 antagonist project, cell-based, fluorescence, human; shares compounds with GPR7 antag; MCHR1-expressing cells, fluorescence antagonist assay; inhibition, % at 4.4 µM; 2,400 tested, 62% active; in the data active = inhibition above about 22%;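 note: 0% = vehicle with agonist and 100% = vehicle without agonist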
* marks the source's active call; other numbers are inactive results; x = not tested or not shown. This is a sample that favours compounds with a hit; in the whole collection about 1.9% have one here.

SMILES	core dimer inh	NS3 helicase inh	GPR7 antag	FID counter	p-CIP stab down	GPR7 antag conf	MCHR1 antagonist
CC1CCCN(C(=O)CSc2nnc(-c3ccncc3)n2C)C1 (configuration not stated)	2	-17	5	7	12	x	x
CC(=O)c1ccc(COC(=O)Cc2ccc([N+](=O)[O-])cc2)cc1	8	7	30*	-5	-12	39*	52*
Cc1occc1C(=O)Nc1cccc(C(=O)O)c1	-6	2	26*	3	4	-17	20
Cc1ccccc1-n1c(SCC(=O)N2CCOCC2)nc(O)c(Cc2ccccc2)c1=O	-6	2	-11	-27	-3	x	x
O=C(Nc1cccc(S(=O)(=O)Nc2ccc(Cl)cc2)c1)c1ccc(Cl)nc1	-8	-2	24*	-1	-38	66*	70*
N#Cc1cccc(C#N)c1Oc1ccc(N)cc1	0	-10	8	-2	-8	x	x
CC(CCN1CCN=C1Nc1ccccc1)c1ccccc1 (configuration not stated)	3	4	-2	0	-6	x	x
Cn1cnnc1SCc1ccccc1	1	19	-1	0	4	x	x
CCOC(=O)c1nnsc1Nc1ccc(C)c(C)c1	3	-5	5	-11	-2	x	x
Cc1ccc(S(=O)(=O)NCCCNc2ccc([N+](=O)[O-])cc2)cc1	1	-5	41*	12	-18	45*	71*
N#Cc1c(NC(=O)CCN2C(=O)c3ccccc3C2=O)oc(-c2ccccc2)c1-c1ccccc1	24	-18	-6	-3	-6	x	x
CCCCNc1cc(C)nc(NCc2ccccc2)n1	-6	-71	43*	19	-22	53*	80*
O=C(Nc1nc(-c2ccccc2)cs1)c1ccc(S(=O)(=O)N2CCc3ccccc32)cc1	26	-5	2	-7	-10	x	x
CCC(=O)N/C(=N/c1nc(C)cc(C)n1)Nc1ccc(OC)cc1	-1	2	35*	-10	-8	-4	17
O=C1CSC2=NCN(c3ccc4c(c3)OCO4)CN12	0	-8	4	3	0	x	x
Cc1ccccc1OCC(O)CNC1CCC(NCC(O)COc2ccccc2C)CC1 (configuration not stated)	-7	-85	77*	29	-1	83*	80*
O=C(NCc1ccccc1)c1c(Cl)nc(Cl)c(Cl)c1Cl	4	-26	76*	-3	4	87*	45*
Cc1ccc(C(=O)Nc2ccc(S(=O)(=O)N3CCN(C)CC3)cc2)cc1	-6	-14	45*	16	-9	0	5
CCOC(=O)CCS(=O)(=O)c1ccc(-c2ccc(S(=O)(=O)CCC(=O)OCC)cc2)cc1	6	7	31*	-14	9	44*	49*
CCC(C)(C(=O)NC1CCCCC1)N(Cc1cccs1)C(=O)Cc1cccs1 (configuration not stated)	8	5	36*	-29	7	34*	37*
Cc1ccc(-c2noc(CSc3nnc(-c4ccncc4)n3-c3ccc(C)cc3)n2)cc1	7	-17	16	-33	0	x	x
O=C(CCC(=O)Nc1ccccc1)N/N=C/c1cccnc1	-11	17	4	-2	-15	x	x
CC1CC(C)CN(C(=O)c2ccc(S(=O)(=O)N3CC(C)CC(C)C3)cc2)C1 (configuration not stated)	7	-6	25*	-37	3	24*	23*
COc1ccc(NC(=O)C2CCCN(C(=O)Nc3ccc(F)cc3)C2)cc1 (configuration not stated)	-4	5	-7	-15	2	x	x
